Measurements taken from ChEMBL document CHEMBL4041542, “Synthesis and biological characterisation of ester and amide derivatives of fusidic acid as antiplasmodial agents” (Bioorg Med Chem Lett, 2017).

Assays:
Plasmodium falciparum [1] = experiment: Antiplasmodial activity against chloroquine-sensitive Plasmodium falciparum D10 infected in erythrocytes after 48 hrs by giemsa staining based assay; format: functional, cell-based; conditions: D10, 48 h
Plasmodium falciparum [2] = experiment: Antiplasmodial activity against chloroquine-resistant Plasmodium falciparum K1 by [3H]hypoxanthine incorporation assay; format: functional
Summary of the method: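 Multidrug-resistant K1 strain of P. falciparum tested in vitro with a modified [3H]hypoxanthine incorporation assay. IC50 determined. Chloroquine and artesunate served as reference drugs in every experiment.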

CHO = experiment: Cytotoxicity against CHO cells; format: cell-based; conditions: Cricetulus griseus
[3] = Selectivity index, ratio of IC50 for CHO cells to IC50 for chloroquine-sensitive Plasmodium falciparum NF54; format: toxicity; conditions: hamster, read-out: Ratio IC50
Summary of the method: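 IC50 against Chinese hamster ovary cells (cytotoxicity) was divided by IC50 against P. falciparum NF54. NF54 IC50 came from the lactate dehydrogenase assay, with chloroquine and artesunate as references.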

Plasmodium falciparum [4] = experiment: Antiplasmodial activity against chloroquine-sensitive Plasmodium falciparum NF54 by LDH assay; format: functional
Summary of the method: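 In vitro test on the chloroquine-sensitive NF54 strain of P. falciparum, read out by the lactate dehydrogenase assay. Reported as IC50. Chloroquine and artesunate were included as reference drugs in all experiments.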

[5] = Stability of the compound assessed as Plasmodium falciparum NF54 esterase-mediated fusidic acid release at 0.5 uM up to 48 hrs by LC-MS/MS analysis; format: ADME; conditions: plasmodium falciparum nf54, isolated protein
Plasmodium falciparum [6] = experiment: Potency index, ratio of fusidic acid IC50 to compound IC50 for chloroquine-sensitive Plasmodium falciparum NF54; format: functional
Summary of the method: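 Chloroquine-sensitive P. falciparum NF54 was tested with the lactate dehydrogenase assay, using chloroquine and artesunate as reference drugs. The index is fusidic acid's IC50 divided by the compound's IC50, both against NF54.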

Plasmodium falciparum [7] = experiment: Potency index, ratio of fusidic acid IC50 to compound IC50 for chloroquine-resistant Plasmodium falciparum K1; format: functional

Structure (SMILES)	IC50 (Plasmodium falciparum [1]) [µM]	IC50 (Plasmodium falciparum [2]) [µM]	IC50 (CHO) [µM]	selectivity ratio [3]	IC50 (Plasmodium falciparum [4]) [µM]	Stability [5]	Ratio IC50 (Plasmodium falciparum [6])	Ratio IC50 (Plasmodium falciparum [7])
CC(=O)O[C@H]1C[C@@]2(C)[C@@H](C[C@@H](O)[C@H]3[C@@]4(C)CC[C@@H](O)[C@@H](C)[C@@H]4CC[C@@]32C)/C1=C(\CCC=C(C)C)C(=O)O [FUSIDIC ACID]	50	19	> 194	> 3				
CC(=O)O[C@H]1C[C@@]2(C)[C@@H](C[C@@H](O)[C@H]3[C@@]4(C)CC[C@@H](O)[C@@H](C)[C@@H]4CC[C@@]32C)/C1=C(\CCC=C(C)C)C(=O)Nc1ccccc1		1.4	89.2	74	1.2	Stable	4 - 49	5 - 17
